Measured values taken from ChEMBL document CHEMBL2040727, “Substituted thiazoles VI. Synthesis and antitumor activity of new 2-acetamido- and 2 or 3-propanamido-thiazole analogs” (2012).

Columns and labels:
Assay type in all cases: functional
[1] = tested on: HL-60(TB); assay: Growth inhibition of human HL-60(TB) cells at 10 uM after 48 hrs by coulter counter analysis; settings: HL-60, 48 h, read-out: GI
Outline: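 Cells grown in RPMI 1640 with 10% FBS. Compound was dissolved in DMSO and diluted in PBS (under 1% DMSO final), then added in duplicate wells to culture at 6 × 10⁴ cells/ml. PBS/DMSO vehicle controls were included. Incubated at 37 °C, humidified 5% CO₂, for 48 h. Cells were diluted 10-fold in saline and Coulter-counted. Single-dose NCI-60 screen, read as percent growth inhibition.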

[2] = tested on: K562; assay: Growth inhibition of human K562 cells at 10 uM after 48 hrs by coulter counter analysis; settings: K562, 48 h, read-out: GI
Outline: (§1)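 Single-dose NCI 60-line panel screen of test compounds. Cells grown in RPMI 1640 with 10% FBS. Compounds dissolved in DMSO, then diluted in phosphate buffer saline (final DMSO below 1%). Wells run in duplicate at 6 × 10⁴ cells/ml. Controls held PBS and DMSO at matching dilutions. Incubation 48 h at 37 °C under humidified 5% CO2. Cells diluted tenfold in saline and counted by Coulter counter. Percent growth inhibition taken from mean-graph of treated-cell growth.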

[3] = tested on: MOLT-4; assay: Growth inhibition of human MOLT4 cells at 10 uM after 48 hrs by coulter counter analysis; settings: MOLT-4, 48 h, read-out: GI; outline: as §1
[4] = tested on: RPMI-8226; assay: Growth inhibition of human RPMI8226 cells at 10 uM after 48 hrs by coulter counter analysis; settings: RPMI-8226, 48 h, read-out: GI; outline: as §1
[5] = tested on: SR; assay: Growth inhibition of human SR cells at 10 uM after 48 hrs by coulter counter analysis; settings: read-out: GI
Outline: (§2)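 Single-dose screen in the NCI 60 cell line panel. Cells grown in RPMI 1640 with 10% FBS. Compounds dissolved in DMSO and diluted in phosphate buffered saline, final DMSO under 1%. Duplicate wells seeded from culture at 6 × 10⁴ cells/ml. Incubated 48 h at 37 °C, humidified, 5% CO2. Cells diluted tenfold in saline and Coulter-counted. Percent growth inhibition computed against PBS/DMSO controls.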

[6] = tested on: A549; assay: Growth inhibition of human A549/ATCC cells at 10 uM after 48 hrs by coulter counter analysis; settings: A549, 48 h, read-out: GI; outline: as §1
[7] = tested on: HOP-92; assay: Growth inhibition of human HOP92 cells at 10 uM after 48 hrs by coulter counter analysis; settings: HOP-92, 48 h, read-out: GI; outline: as §1
[8] = tested on: NCI-H23; assay: Growth inhibition of human NCI-H23 cells at 10 uM after 48 hrs by coulter counter analysis; settings: NCI-H23, 48 h, read-out: GI; outline: as §1
[9] = tested on: NCI-H322M; assay: Growth inhibition of human NCI-H322M cells at 10 uM after 48 hrs by coulter counter analysis; settings: read-out: GI; outline: as §1
[10] = tested on: NCI-H460; assay: Growth inhibition of human NCI-H460 cells at 10 uM after 48 hrs by coulter counter analysis; settings: NCI-H460, 48 h, read-out: GI; outline: as §1
[11] = tested on: HCC 2998; assay: Growth inhibition of human HCC2998 cells at 10 uM after 48 hrs by coulter counter analysis; settings: HCC 2998, 48 h, read-out: GI; outline: as §1
[12] = tested on: HCT-116; assay: Growth inhibition of human HCT116 cells at 10 uM after 48 hrs by coulter counter analysis; settings: HCT-116, 48 h, read-out: GI; outline: as §1
[13] = tested on: HCT-15; assay: Growth inhibition of human HCT15 cells at 10 uM after 48 hrs by coulter counter analysis; settings: HCT-15, 48 h, read-out: GI; outline: as §1
[14] = tested on: HT-29; assay: Growth inhibition of human HT-29 cells at 10 uM after 48 hrs by coulter counter analysis; settings: HT-29, 48 h, read-out: GI; outline: as §1
[15] = tested on: KM12; assay: Growth inhibition of human KM12 cells at 10 uM after 48 hrs by coulter counter analysis; settings: KM12, 48 h, read-out: GI; outline: as §1
[16] = tested on: SW-620; assay: Growth inhibition of human SW620 cells at 10 uM after 48 hrs by coulter counter analysis; settings: SW-620, 48 h, read-out: GI; outline: as §2
[17] = tested on: SF-295; assay: Growth inhibition of human SF295 cells at 10 uM after 48 hrs by coulter counter analysis; settings: SF-295, 48 h, read-out: GI; outline: as §1
[18] = tested on: SF-539; assay: Growth inhibition of human SF539 cells at 10 uM after 48 hrs by coulter counter analysis; settings: SF-539, 48 h, read-out: GI; outline: as §1
[19] = tested on: SNB-75; assay: Growth inhibition of human SNB75 cells at 10 uM after 48 hrs by coulter counter analysis; settings: SNB-75, 48 h, read-out: GI; outline: as §2
[20] = tested on: U-251; assay: Growth inhibition of human U251 cells at 10 uM after 48 hrs by coulter counter analysis; settings: U-251, 48 h, read-out: GI; outline: as §2
[21] = tested on: M14; assay: Growth inhibition of human M14 cells at 10 uM after 48 hrs by coulter counter analysis; settings: M14, 48 h, read-out: GI; outline: as §1
[22] = tested on: SK-MEL-2; assay: Growth inhibition of human SK-MEL-2 cells at 10 uM after 48 hrs by coulter counter analysis; settings: SK-MEL-2, 48 h, read-out: GI; outline: as §1
[23] = tested on: SK-MEL-5; assay: Growth inhibition of human SK-MEL-5 cells at 10 uM after 48 hrs by coulter counter analysis; settings: SK-MEL-5, 48 h, read-out: GI; outline: as §1
[24] = tested on: UACC-62; assay: Growth inhibition of human UACC62 cells at 10 uM after 48 hrs by coulter counter analysis; settings: UACC-62, 48 h, read-out: GI; outline: as §2
[25] = tested on: OVCAR-4; assay: Growth inhibition of human OVCAR4 cells at 10 uM after 48 hrs by coulter counter analysis; settings: OVCAR-4, 48 h, read-out: GI; outline: as §1
[26] = tested on: A498; assay: Growth inhibition of human A498 cells at 10 uM after 48 hrs by coulter counter analysis; settings: A498, 48 h, read-out: GI; outline: as §1
[27] = tested on: ACHN; assay: Growth inhibition of human ACHN cells at 10 uM after 48 hrs by coulter counter analysis; settings: read-out: GI; outline: as §1
[28] = tested on: RXF 393; assay: Growth inhibition of human RXF393 cells at 10 uM after 48 hrs by coulter counter analysis; settings: RXF 393, 48 h, read-out: GI; outline: as §1
[29] = tested on: UO-31; assay: Growth inhibition of human UO31 cells at 10 uM after 48 hrs by coulter counter analysis; settings: UO-31, 48 h, read-out: GI; outline: as §2
[30] = tested on: PC-3; assay: Growth inhibition of human PC3 cells at 10 uM after 48 hrs by coulter counter analysis; settings: PC-3, 48 h, read-out: GI; outline: as §1
[31] = tested on: DU-145; assay: Growth inhibition of human DU145 cells at 10 uM after 48 hrs by coulter counter analysis; settings: DU-145, 48 h, read-out: GI; outline: as §1
[32] = tested on: MCF7; assay: Growth inhibition of human MCF7 cells at 10 uM after 48 hrs by coulter counter analysis; settings: MCF7, 48 h, read-out: GI; outline: as §1
[33] = tested on: T47D; assay: Growth inhibition of human T47D cells at 10 uM after 48 hrs by coulter counter analysis; settings: read-out: GI; outline: as §2
[34] = tested on: CCRF-CEM; assay: Growth inhibition of human CCRF-CEM cells at 10 uM after 48 hrs by coulter counter analysis; settings: read-out: GI; outline: as §1

SMILES	inhibition of growth at 10 µM [1] [%]	inhibition of growth at 10 µM [2] [%]	inhibition of growth at 10 µM [3] [%]	inhibition of growth at 10 µM [4] [%]	inhibition of growth at 10 µM [5] [%]	inhibition of growth at 10 µM [6] [%]	inhibition of growth at 10 µM [7] [%]	inhibition of growth at 10 µM [8] [%]	inhibition of growth at 10 µM [9] [%]	inhibition of growth at 10 µM [10] [%]	inhibition of growth at 10 µM [11] [%]	inhibition of growth at 10 µM [12] [%]	inhibition of growth at 10 µM [13] [%]	inhibition of growth at 10 µM [14] [%]	inhibition of growth at 10 µM [15] [%]	inhibition of growth at 10 µM [16] [%]	inhibition of growth at 10 µM [17] [%]	inhibition of growth at 10 µM [18] [%]	inhibition of growth at 10 µM [19] [%]	inhibition of growth at 10 µM [20] [%]	also measured
Cc1csc(NC(=O)C(C)N2CCN(C)CC2)n1 (stereo not drawn)	< 10	< 10	12.1	< 10	< 10	< 10	< 10	19.8	< 10	< 10	< 10	30.1	25.5	< 10	< 10	< 10	< 10	< 10	< 10	23.5	inhibition of growth at 10 µM [21]: 25.5%; inhibition of growth at 10 µM [22]: < 10%; inhibition of growth at 10 µM [23]: 11.3%; inhibition of growth at 10 µM [24]: 24%; inhibition of growth at 10 µM [25]: 16.2%; inhibition of growth at 10 µM [26]: < 10%; inhibition of growth at 10 µM [27]: < 10%; inhibition of growth at 10 µM [28]: < 10%; inhibition of growth at 10 µM [29]: < 10%; inhibition of growth at 10 µM [30]: < 10%; inhibition of growth at 10 µM [31]: < 10%; inhibition of growth at 10 µM [32]: 35.6%; inhibition of growth at 10 µM [33]: < 10%; inhibition of growth at 10 µM [34]: 41.1%
O=C(CN1CCN(c2ccccc2)CC1)Nc1nc(-c2ccccc2)cs1	22	20	31.3	25	< 10	17.6	25.6	18.6	11.3	25	< 10	17.7	54.6	23.8	< 10	< 10	15.9	< 10	29.7	< 10	inhibition of growth at 10 µM [21]: 13.6%; inhibition of growth at 10 µM [22]: 11.6%; inhibition of growth at 10 µM [23]: 31.9%; inhibition of growth at 10 µM [24]: 36.6%; inhibition of growth at 10 µM [25]: < 10%; inhibition of growth at 10 µM [26]: 44.1%; inhibition of growth at 10 µM [27]: 16.2%; inhibition of growth at 10 µM [28]: < 10%; inhibition of growth at 10 µM [29]: 51.4%; inhibition of growth at 10 µM [30]: 26.3%; inhibition of growth at 10 µM [31]: < 10%; inhibition of growth at 10 µM [32]: 19.3%; inhibition of growth at 10 µM [33]: 29.7%; inhibition of growth at 10 µM [34]: 22.7%
